Activity calls are given as the source filed them. The rule behind the calls is not given here. Positions of bridges follow the written chain, without caps; N, C: chain ends. Non-standard residues stand in square brackets, D forms with d. Residues, ends and D or L forms follow the SMILES beside them. 2Nal = N[C@@H](Cc1ccc2ccccc2c1)C(=O)O; Bta = N[C@@H](Cc1csc2ccccc12)C(=O)O; Pen = CC(C)(S)[C@H](N)C(=O)O; Tle = CC(C)(C)[C@H](N)C(=O)O; Pip = O=C(O)[C@@H]1CCCCN1
What was measured:
[1] = Drug uptake in human HeLa cells at 5 uM incubated for 2 hrs by flow cytometry relative to CPP9; assay type: ADME, cell-based
Outline: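 Naphthofluorescein-labelled cyclic peptides (5 μM final, 0.5% DMSO, in DMEM with 10% FBS) were applied to HeLa cells, seeded the day before at 15 × 10^4 per well, for 2 h at 37 °C. Cells were washed with cold DPBS, trypsinized and analysed by flow cytometry. Mean fluorescence was expressed as % of CPP9; n = 3.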

[2] = molecular target: T1, Golgi-associated PDZ and coiled-coil motif-containing protein (Homo sapiens, UniProt Q9HD26); assay: Binding affinity to C-terminal His6 tagged CAL PDZ domain (unknown origin) expressed in Escherichia coli BL21 incubated for 1 hr using FAM-22 probe by fluorescence polarization based competition assay
[3] = Half life in 25% human serum at 100 uM incubated for 24 hrs at 37 degC by HPLC analysis; assay type: ADME, cell-free
Outline: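 Human serum diluted 1:4 in DPBS was pre-warmed to 37 °C, and peptide (100 μM final) was incubated in it at 37 °C. At each time point, aliquots were deproteinized with 15% TCA in MeOH plus MeCN for 24 h at 4 °C and centrifuged. Supernatants were analysed by reversed-phase HPLC, reading at 214 nm, for intact peptide remaining.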

[4] = test system: Cystic fibrosis transmembrane conductance regulator (Homo sapiens), P13569 [F508del]; assay: Corrector activity at CFTR F508del mutant in human CF-HBE cells isolated from patient with F508del mutation assessed as increase in short-circuit current at 5 uM incubated for 24 hrs; assay type: cell-based; conditions: Epithelial cell, filed as activator
Cystic fibrosis transmembrane conductance regulator (Homo sapiens), P13569 [F508del], sequence (P13569 as listed by the source): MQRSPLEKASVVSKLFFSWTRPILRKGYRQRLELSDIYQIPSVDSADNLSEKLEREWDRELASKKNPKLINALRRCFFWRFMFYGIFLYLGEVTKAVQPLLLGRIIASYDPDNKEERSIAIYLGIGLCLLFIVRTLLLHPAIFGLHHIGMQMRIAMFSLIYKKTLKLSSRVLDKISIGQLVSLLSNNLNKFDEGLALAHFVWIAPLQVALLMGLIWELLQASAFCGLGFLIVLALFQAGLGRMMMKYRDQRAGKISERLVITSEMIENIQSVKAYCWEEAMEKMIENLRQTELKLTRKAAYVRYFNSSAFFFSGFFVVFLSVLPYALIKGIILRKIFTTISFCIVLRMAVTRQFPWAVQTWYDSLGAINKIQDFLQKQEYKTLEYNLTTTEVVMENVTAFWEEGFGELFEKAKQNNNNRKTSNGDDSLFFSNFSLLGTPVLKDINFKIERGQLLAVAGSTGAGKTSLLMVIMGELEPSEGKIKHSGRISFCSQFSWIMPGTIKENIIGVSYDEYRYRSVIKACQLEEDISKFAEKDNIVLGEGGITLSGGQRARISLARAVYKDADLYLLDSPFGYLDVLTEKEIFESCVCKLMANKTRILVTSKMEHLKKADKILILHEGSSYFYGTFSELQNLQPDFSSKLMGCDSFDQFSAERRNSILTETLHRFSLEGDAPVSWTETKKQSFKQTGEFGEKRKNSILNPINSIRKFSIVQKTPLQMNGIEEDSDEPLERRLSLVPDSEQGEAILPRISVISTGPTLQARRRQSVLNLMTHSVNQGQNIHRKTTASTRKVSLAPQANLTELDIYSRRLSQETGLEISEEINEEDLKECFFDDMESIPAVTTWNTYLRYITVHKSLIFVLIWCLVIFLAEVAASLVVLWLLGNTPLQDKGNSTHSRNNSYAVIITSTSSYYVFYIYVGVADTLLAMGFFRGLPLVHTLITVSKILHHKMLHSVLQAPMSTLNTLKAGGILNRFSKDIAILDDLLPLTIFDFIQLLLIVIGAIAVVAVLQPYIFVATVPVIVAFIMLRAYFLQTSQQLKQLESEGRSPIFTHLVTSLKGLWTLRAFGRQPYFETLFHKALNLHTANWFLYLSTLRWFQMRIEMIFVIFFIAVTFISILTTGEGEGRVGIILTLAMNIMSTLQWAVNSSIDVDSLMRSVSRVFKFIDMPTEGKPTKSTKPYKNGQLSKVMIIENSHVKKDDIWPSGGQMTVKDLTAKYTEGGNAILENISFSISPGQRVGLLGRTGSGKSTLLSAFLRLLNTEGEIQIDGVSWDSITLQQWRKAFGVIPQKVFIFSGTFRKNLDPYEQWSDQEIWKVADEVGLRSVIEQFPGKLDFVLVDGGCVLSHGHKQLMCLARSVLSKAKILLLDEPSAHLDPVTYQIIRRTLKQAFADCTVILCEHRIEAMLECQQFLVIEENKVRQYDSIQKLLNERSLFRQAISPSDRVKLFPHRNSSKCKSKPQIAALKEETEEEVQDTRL
Outline: (§1)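 Primary bronchial epithelia from F508del/F508del donors (three donors) were grown at air/liquid interface and given corrector (5 μM VX-661) or none. After 24 h, peptide or DMSO was applied apically in Hank's solution for 1 h, then removed, and cells were kept a further 24 h. Ussing chambers used Ringer's with a low-chloride apical side. Isc changes were read after forskolin (10 μM) activation and Inh-172 inhibition; n = 5 filters.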

[5] = Drug uptake in human HeLa cells assessed as absolute cytosolic entry efficiency at 5 uM incubated for 2 hrs by flow cytometry; assay type: ADME, subcellular, Cytoplasm
[6] = test system: Epithelial cell; assay: Inhibition of CAL and CFTR F508del mutant interaction in human CF-HBE cells isolated from patient with F508del mutation assessed as increase in short-circuit current incubated for 24 hrs in presence of 5 uM VX-661 by relative to VX-661 alone; assay type: cell-based; outline: as §1
[7] = test system: NCI-H358; assay: Toxicity in human NCI-H358 cells assessed as reduction in cell viability up to 50 uM incubated for 72 hrs by MTT assay; assay type: cell-based; conditions: nci-h358, 72 h
Outline: (§2)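 CFBE41o-, HCT116 or H358 cells were seeded at 5 × 10^3 per well and the next day exposed for 72 h at 37 °C to serial dilutions of peptide in DPBS at constant 0.5% DMSO. MTT was added for 4 h, formazan was solubilized with SDS-HCl overnight and absorbance read at 565 nm. Viability was expressed relative to 0.5% DMSO controls (100%); n = 3.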

[8] = Drug metabolism in human HCT-116 cells assessed as formation of (2S)-2-[[(2S)-2-[[(2S,3R)-2-[[(2R)-2-[[(2S)-1-[(2S)-2-[[(2S)-2-[[(2S)-2-[[(2S)-2-[[(2R)-2-[[(2R)-2-acetamido-3-sulfanyl-propanoyl]amino]-5-guanidino-pentanoyl]amino]-5-guanidino-pentanoyl]amino]-5-guanidino-pentanoyl]amino]-3-(2-naphthyl)propanoyl]amino]-3-(benzothiophen-3-yl)propanoyl]piperidine-2-carbonyl]amino]-3-methyl-3-sulfanyl-butanoyl]amino]-3-hydroxy-butanoyl]amino]-5-guanidino-pentanoyl]amino]-3,3-dimethyl-butanoic acid at 5 uM incubated for 4 to 24 hrs by MALDI-TOF-TOF mass spectrometry; assay type: ADME, cell-based; conditions: hct-116, 5 µM, time 4-24 hrs
Outline: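 HCT116 spheroids (7,000 cells seeded on agarose, grown 12 days) were exposed to 5 μM cyclic peptide for 4 or 24 h. They were washed, gelatin-embedded and cut into 16 μm sections. Positive-ion MALDI-TOF-TOF imaging (m/z 360–1400) gave heatmaps, scaled to the most intense signal, for intact peptide and about 20 possible proteolytic fragments.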

[9] = test system: HCT-116; assay: Toxicity in human HCT-116 cells assessed as reduction in cell viability up to 50 uM incubated for 72 hrs by MTT assay; assay type: cell-based; conditions: hct-116, 72 h; outline: as §2
[10] = Toxicity in human CFBE41o- cells assessed as reduction in cell viability up to 50 uM incubated for 72 hrs by MTT assay; assay type: cell-based; outline: as §2
[11] = molecular target: T2, Na(+)/H(+) exchange regulatory cofactor NHE-RF2 (Homo sapiens, UniProt Q15599); assay: Binding affinity to NHERF2 PDZ1 domain (unknown origin) expressed in Escherichia coli BL21 incubated for 1 hr by fluorescence polarization based competition assay
T2 sequence (Q15599 whole entry, the tested form may be a part): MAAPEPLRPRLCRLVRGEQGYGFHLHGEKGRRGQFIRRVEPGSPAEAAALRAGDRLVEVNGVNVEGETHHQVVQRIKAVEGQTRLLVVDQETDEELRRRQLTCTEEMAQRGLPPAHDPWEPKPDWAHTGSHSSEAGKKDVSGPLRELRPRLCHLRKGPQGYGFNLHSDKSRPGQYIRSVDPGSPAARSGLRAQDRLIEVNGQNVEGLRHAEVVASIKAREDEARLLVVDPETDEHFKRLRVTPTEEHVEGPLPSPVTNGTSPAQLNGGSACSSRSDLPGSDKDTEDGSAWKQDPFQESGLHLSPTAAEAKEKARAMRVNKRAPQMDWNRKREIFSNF
Outline: (§3)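 CAL, NHERF1 and NHERF2 PDZ domains carried a C-terminal His6 tag, were expressed in E. coli BL21 (0.1 mM IPTG, 16 h at 18 °C) and purified on Ni-NTA. For direct binding, 50 nM fluorescein-labelled peptide was titrated with PDZ protein (0–2.5 μM CAL; 0–25 μM NHERF1/2) in PBS pH 7.4 with 0.01% Triton X-100 and 2 mM TCEP for 1 h at room temperature. Fluorescence polarization gave KD; n = 3.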

[12] = molecular target: T3, Na(+)/H(+) exchange regulatory cofactor NHE-RF1 (Homo sapiens, UniProt O14745); assay: Binding affinity to NHERF1 PDZ1 domain (unknown origin) expressed in Escherichia coli BL21 incubated for 1 hr by fluorescence polarization based competition assay; outline: as §3
T3 sequence (O14745 whole entry): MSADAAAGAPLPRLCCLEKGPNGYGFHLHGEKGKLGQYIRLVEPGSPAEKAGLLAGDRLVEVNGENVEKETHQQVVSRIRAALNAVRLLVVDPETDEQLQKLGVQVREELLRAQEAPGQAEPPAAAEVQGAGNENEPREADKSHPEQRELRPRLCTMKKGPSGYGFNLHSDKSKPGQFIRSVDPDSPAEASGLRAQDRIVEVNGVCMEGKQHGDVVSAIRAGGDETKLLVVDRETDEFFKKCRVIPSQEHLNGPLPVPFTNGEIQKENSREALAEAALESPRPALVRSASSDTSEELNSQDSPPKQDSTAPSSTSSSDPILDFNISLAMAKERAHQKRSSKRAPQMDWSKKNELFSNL

[13] = molecular target: T2, Na(+)/H(+) exchange regulatory cofactor NHE-RF2; assay: Binding affinity to NHERF2 PDZ2 domain (unknown origin) expressed in Escherichia coli BL21 incubated for 1 hr by fluorescence polarization based competition assay
[14] = molecular target: T1, Golgi-associated PDZ and coiled-coil motif-containing protein; assay: Binding affinity to C-terminal His6 tagged CAL PDZ domain (unknown origin) expressed in Escherichia coli BL21 incubated for 1 hr by fluorescence polarization assay
[15] = species: Homo sapiens; assay: Selectivity index, ratio of Kd for binding affinity to NHERF2 PDZ1 domain (unknown origin) expressed in Escherichia coli BL21 to Kd for binding affinity to C-terminal His6 tagged CAL PDZ domain (unknown origin) expressed in Escherichia coli BL21; outline: as §3
[16] = species: Homo sapiens; assay: Selectivity index, ratio of Kd for binding affinity to NHERF1 PDZ1 domain (unknown origin) expressed in Escherichia coli BL21 to Kd for binding affinity to C-terminal His6 tagged CAL PDZ domain (unknown origin) expressed in Escherichia coli BL21; outline: as §3

CC(=O)N[C@@H](CS)C(=O)N[C@H](CCCNC(=N)N)C(=O)N[C@@H](CCCNC(=N)N)C(=O)N[C@@H](CCCNC(=N)N)C(=O)N[C@@H](Cc1ccc2ccccc2c1)C(=O)N[C@@H](Cc1csc2ccccc12)C(=O)N1CCCC[C@H]1C(=O)N[C@H](C(=O)N[C@H](C(=O)N[C@@H](CCCNC(=N)N)C(=O)N[C@H](C(=O)O)C(C)(C)C)[C@@H](C)O)C(C)(C)S (Ac-C[dR]RR[2Nal][Bta][Pip][Pen]TR[Tle]-OH)
Drug uptake [1]: 61%
IC50 [2]: 20 nM
half-life at 100 µM [3]: > 24 h

CC(C)(CO)c1cc2cc(NC(=O)C3(c4ccc5c(c4)OC(F)(F)O5)CC3)c(F)cc2n1C[C@@H](O)CO
Activity [4]: Active

N=C(N)NCCC[C@@H]1NC(=O)[C@H](Cc2ccc3ccccc3c2)NC(=O)[C@@H](Cc2ccccc2)NC(=O)[C@H](CCC(N)=O)NC(=O)[C@@H](CCCNC(=N)N)NC(=O)[C@H](CCCNC(=N)N)NC(=O)[C@@H](CCCNC(=N)N)NC1=O (cyclo([2Nal]R[dR]R[dR]Q[dF]))
Drug uptake [5]: 62%

CC(=O)N[C@H]1CSSC(C)(C)[C@@H](C(=O)N[C@H](C(=O)N[C@@H](CCCNC(=N)N)C(=O)N[C@H](C(=O)O)C(C)(C)C)[C@@H](C)O)NC(=O)[C@@H]2CCCCN2C(=O)[C@H](Cc2csc3ccccc23)NC(=O)[C@H](Cc2ccc3ccccc3c2)NC(=O)[C@H](CCCNC(=N)N)NC(=O)[C@H](CCCNC(=N)N)NC(=O)[C@@H](CCCNC(=N)N)NC1=O (Ac-C[dR]RR[2Nal][Bta][Pip][Pen]TR[Tle]-OH; disulfide 1-8)
conc. at maximal effect [6]: 100 nM
inhibition [6]: Dose-dependent effect
Activity [7]: Non-Toxic
Drug metabolism [8]: Metabolite_Detected
Activity [9]: Non-Toxic
Activity [10]: Non-Toxic

C[C@@H](O)[C@H](NC(=O)[C@@H](NC(=O)[C@@H](NC(=O)[C@H](Cc1csc2ccccc12)NC(=O)[C@H](Cc1ccc2ccccc2c1)NC(=O)[C@H](CCCNC(=N)N)NC(=O)[C@H](CCCNC(=N)N)NC(=O)[C@@H](CCCNC(=N)N)NC(=O)[C@H](CS)NC(=O)COCCOCCNC(=O)c1ccc2c(c1)C(=O)OC21c2ccc(O)cc2Oc2cc(O)ccc21)C(C)(C)S)C(C)(C)C)C(=O)N[C@@H](CCCNC(=N)N)C(=O)N[C@H](C(=O)O)C(C)(C)C
Kd [11]: 560 nM
Kd [12]: 330 nM
Kd [13]: 2820 nM
Kd [14]: 49 nM
Ratio [15]: 11.4
Ratio [16]: 6.7

Reference: ChEMBL document CHEMBL4699666, “Cyclic Peptidyl Inhibitors against CAL/CFTR Interaction for Treatment of Cystic Fibrosis” (J Med Chem, 2020)
